ChEMBL document CHEMBL3593171, “Characterization of l-Digitoxosyl-phenanthroviridin from Streptomyces venezuelae ISP5230” (2015)

Assay: Cytotoxicity against human NCI60 cells by NCI protocol based assay
Assay type: functional
Summary of the method: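 NCI-60 human tumour cell line panel run per the NCI protocol, with ethanol used as solvent in place of DMSO. Single-dose screen at 10 μM first, then five-dose assay from 10 nM to 100 μM at log10 intervals. Percent growth was plotted against concentration for each cell line, and GI50, TGI and LC50 were calculated from the dose–response curves.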
With `CC(=O)O[C@H]1O[C@@H](n2cc(COC[C@H]3C(=O)OC4c5cc(C)cc(O)c5C5=C(C(=O)c6c(O[C@H]7C[C@@H](O)[C@@H](O)[C@H](C)O7)cccc6C5=O)N43)nn2)[C@@H](OC(C)=O)[C@@H](OC(C)=O)[C@@H]1OC(C)=O` (stereo partly drawn) the GI50 was 3.5 µM, the LC50 was 11.8 µM and the TGI was 7.2 µM. `Cc1cc(O)c2c(c1)[C@@H]1OC(=O)[C@H]([C@H](C)O)N1C1=C2C(=O)c2cccc(O[C@H]3C[C@@H](O)[C@@H](O)[C@H](C)O3)c2C1=O` [JADOMYCIN T] gave a GI50 of 1.35 µM, an LC50 of 6.5 µM and a TGI of 3.02 µM. Work on `Cc1cc(O)c2c(c1)[C@@H]1OC(=O)CN1C1=C2C(=O)c2cccc(O[C@H]3C[C@@H](O)[C@@H](O)[C@H](C)O3)c2C1=O` [JADOMYCIN G] yielded a GI50 of 1.68 µM, an LC50 of 38.5 µM and a TGI of 9.6 µM. `CC(=O)O[C@@H]1[C@@H](OC(C)=O)[C@H](C)O[C@H](n2cc(COC[C@H]3C(=O)OC4c5cc(C)cc(O)c5C5=C(C(=O)c6c(O[C@H]7C[C@@H](O)[C@@H](O)[C@H](C)O7)cccc6C5=O)N43)nn2)[C@@H]1OC(C)=O` (stereo partly drawn) gave a GI50 of 3.1 µM, an LC50 of 9.8 µM and a TGI of 6.3 µM. `Cc1cc(O)c2c3c(ncc2c1)C(=O)c1c(O[C@H]2C[C@@H](O)[C@@H](O)[C@H](C)O2)cccc1C3=O` gave a GI50 of 2.14 µM, an LC50 of 18.2 µM and a TGI of 5.75 µM. For `Cc1cc(O)c2c(c1)C1OC(=O)[C@H](COCc3cn(Cc4ccccc4)nn3)N1C1=C2C(=O)c2cccc(O[C@H]3C[C@@H](O)[C@@H](O)[C@H](C)O3)c2C1=O` (stereo partly drawn), the GI50 was 6.1 µM, the LC50 was 14.9 µM and the TGI was 11.9 µM. With `CCCC1C(=O)OC2c3cc(C)cc(O)c3C3=C(C(=O)c4c(O[C@H]5C[C@@H](O)[C@@H](O)[C@H](C)O5)cccc4C3=O)N12` (stereo partly drawn) the GI50 was 4.79 µM, the LC50 was 19 µM and the TGI was 10 µM. With `CC(=O)OC[C@@H]1O[C@@H](n2cc(COC[C@H]3C(=O)OC4c5cc(C)cc(O)c5C5=C(C(=O)c6c(O[C@H]7C[C@@H](O)[C@@H](O)[C@H](C)O7)cccc6C5=O)N43)nn2)[C@H](OC(C)=O)[C@H](OC(C)=O)[C@H]1OC(C)=O` (stereo partly drawn) the GI50 was 3.7 µM, the LC50 was 10.9 µM and the TGI was 6.6 µM. Molecule `CC(=O)O[C@@H]1[C@@H](OC(C)=O)[C@H](C)O[C@@H](n2cc(COC[C@H]3C(=O)OC4c5cc(C)cc(O)c5C5=C(C(=O)c6c(O[C@H]7C[C@@H](O)[C@@H](O)[C@H](C)O7)cccc6C5=O)N43)nn2)[C@@H]1OC(C)=O` (stereo partly drawn) has a GI50 of 3.1 µM, an LC50 of 11.6 µM and a TGI of 6.8 µM. Molecule `Cc1cc(O)c2c(c1)[C@@H]1OC(=O)[C@H](CC(C)C)N1C1=C2C(=O)c2cccc(O[C@H]3C[C@@H](O)[C@@H](O)[C@H](C)O3)c2C1=O` [JADOMYCIN L] has a GI50 of 1.82 µM, an LC50 of 9.3 µM and a TGI of 4.1 µM. For `CCCCC1C(=O)OC2c3cc(C)cc(O)c3C3=C(C(=O)c4c(O[C@H]5C[C@@H](O)[C@@H](O)[C@H](C)O5)cccc4C3=O)N12` (stereo partly drawn), the GI50 was 3.89 µM, the LC50 was 18 µM and the TGI was 8.7 µM.
